Results as given in ChEMBL document CHEMBL2062420, “Triazole Appending Agent (TAAG): A New Synthon for Preparing Iodine-Based Molecular Imaging and Radiotherapy Agents” (ACS Med Chem Lett, 2012).
Each block holds one molecule with its values, some of them ahead of it.

How the values were obtained:
Mus musculus [1] = test: Biodistribution in Balb/c mouse large intestine at 1.37 MBq, iv up to 30 mins by gamma counter; assay type: ADME, organism-based; conditions: in vivo, 0.5 h
Thyroid gland [2] = test: Biodistribution in Balb/c mouse thyroid at 1.37 MBq, iv up to 30 mins by gamma counter; assay type: ADME, organism-based; conditions: in vivo, 0.5 h
Mus musculus [3] = test: Biodistribution in Balb/c mouse small intestine at 1.37 MBq, iv up to 30 mins by gamma counter; assay type: ADME, organism-based; conditions: in vivo, 0.5 h
Lung = test: Biodistribution in Balb/c mouse lungs at 1.37 MBq, iv up to 30 mins by gamma counter; assay type: ADME, organism-based; conditions: in vivo, 0.5 h
[4] = Stability of the compound in PBS at pH 7.4 after 48 hrs; assay type: physicochemical; conditions: buffer, pH 7.4, 48 h
Blood = test: Biodistribution in Balb/c mouse blood at 1.37 MBq, iv up to 30 mins by gamma counter; assay type: ADME, organism-based; conditions: in vivo, 0.5 h
Heart = test: Biodistribution in Balb/c mouse heart at 1.37 MBq, iv up to 30 mins by gamma counter; assay type: ADME, organism-based; conditions: in vivo, 0.5 h
Mus musculus [5] = test: Biodistribution in Balb/c mouse adrenals at 1.37 MBq, iv up to 30 mins by gamma counter; assay type: ADME, organism-based, Adrenal tissue; conditions: in vivo, 0.5 h
Brain = test: Biodistribution in Balb/c mouse brain at 1.37 MBq, iv up to 30 mins by gamma counter; assay type: ADME, organism-based; conditions: in vivo, 0.5 h
Bone = test: Biodistribution in Balb/c mouse bone at 1.37 MBq, iv up to 30 mins by gamma counter; assay type: ADME, organism-based, Bone element; conditions: in vivo, 0.5 h
Kidney [6] = test: Biodistribution in Balb/c mouse kidneys at 1.37 MBq, iv up to 30 mins by gamma counter; assay type: ADME, organism-based; conditions: in vivo, 0.5 h
[7] = Stability in PBS at pH 7.4 assessed as deiodination of compound after 48 hrs; assay type: physicochemical; conditions: buffer, pH 7.4, 48 h
[8] = Lipophilicity, log D of the compound at pH 7.4; assay type: physicochemical; conditions: buffer
Stomach = test: Biodistribution in Balb/c mouse stomach at 1.37 MBq, iv up to 30 mins by gamma counter; assay type: ADME, organism-based; conditions: in vivo, 0.5 h
Liver = test: Biodistribution in Balb/c mouse liver at 1.37 MBq, iv up to 30 mins by gamma counter; assay type: ADME, organism-based; conditions: in vivo, 0.5 h
Urinary bladder [9] = test: Biodistribution in Balb/c mouse bladder at 1.37 MBq, iv up to 30 mins by gamma counter; assay type: ADME, organism-based; conditions: in vivo, 0.5 h
Spleen = test: Biodistribution in Balb/c mouse spleen at 1.37 MBq, iv up to 30 mins by gamma counter; assay type: ADME, organism-based; conditions: in vivo, 0.5 h
Mus musculus [10] = test: Biodistribution in Balb/c mouse skeletal muscle at 1.37 MBq, iv up to 30 mins by gamma counter; assay type: ADME, organism-based, Muscle tissue; conditions: in vivo, 0.5 h
Urinary bladder [11] = test: Drug uptake in NCr nude mouse bladder xenografted with human LNCAP cells at 37 MBq, iv measured 2 hrs post injection by gamma counting; assay type: ADME, organism-based; conditions: in vivo
How it was run: (§1)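 Male NCr nude mice bearing LNCap tumours (PSMA-expressing) received 37 MBq of the radioiodinated PSMA-TAAG conjugate via the tail vein. Distribution was followed by scintigraphic imaging at 2 h and 24 h post-injection, with a fused scintigraphic-CT image taken at 23 h.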

[12] = Drug uptake in NCr nude mouse tumor xenografted with human LNCAP cells measured 1 hr post injection in presence of PSMA inhibition PMPA; assay type: ADME, Neoplasm; conditions: tumor (human LNCaP xenograft), with PMPA (PSMA inhibitor), amount not stated, read-out: Drug uptake
Kidney [13] = test: Drug uptake in NCr nude mouse kidney xenografted with human LNCAP cells at 37 MBq, iv measured 2 hrs post injection by gamma counting; assay type: ADME, organism-based; conditions: in vivo; how it was run: as §1
[14] = Drug uptake in NCr nude mouse tumor xenografted with human LNCAP cells at 0.63 MBq, iv measured 1 hrs post injection by gamma counting; assay type: ADME, organism-based, Neoplasm; conditions: in vivo
[15] = Drug uptake in NCr nude mouse tumor xenografted with human LNCAP cells at 37 MBq, iv measured 24 hrs post injection by gamma counting; assay type: ADME, organism-based, Neoplasm; conditions: in vivo; how it was run: as §1
[16] = Drug uptake in NCr nude mouse tumor xenografted with human LNCAP cells at 37 MBq, iv measured 2 hrs post injection by gamma counting; assay type: ADME, organism-based, Neoplasm; conditions: in vivo; how it was run: as §1
[17] = Drug uptake in NCr nude mouse tumor xenografted with human LNCAP cells at 0.63 MBq, iv measured 23 hrs post injection by gamma counting; assay type: ADME, organism-based, Neoplasm; conditions: in vivo
Thyroid gland [18] = test: Drug uptake in NCr nude mouse thyroid xenografted with human LNCAP cells at 37 MBq, iv measured 24 hrs post injection by gamma counting; assay type: ADME, organism-based; conditions: in vivo; how it was run: as §1
Thyroid gland [19] = test: Drug uptake in NCr nude mouse thyroid xenografted with human LNCAP cells at 0.63 MBq, iv measured 23 hrs post injection by gamma counting; assay type: ADME, organism-based; conditions: in vivo

Drug uptake (Mus musculus [1]): Not Active
Drug uptake (Thyroid gland [2]): Not Active
Drug uptake (Mus musculus [3]): Not Active
Drug uptake (Lung): Not Active
Stability [4]: Stable
Drug uptake (Blood): Not Active
Drug uptake (Heart): Not Active
Drug uptake (Mus musculus [5]): Not Active
Drug uptake (Brain): Not Active
Drug uptake (Bone): Not Active
Drug uptake (Kidney [6]): Not Active
Stability [7]: Stable
logD [8]: -2.58
Drug uptake (Stomach): Not Active
Drug uptake (Liver): Not Active
Drug uptake (Urinary bladder [9]): Active
Drug uptake (Spleen): Not Active
Drug uptake (Mus musculus [10]): Not Active
SMILES: O=C(O)Cn1cc([123I])nn1

Drug uptake (Urinary bladder [11]): Active
tissue uptake at 1 h [12]: < 2 %ID/g
Drug uptake (Kidney [13]): Active
Drug uptake [14]: 20 % ID/g
Drug uptake [15]: Active
Drug uptake [16]: Active
logD [8]: -3.23
Drug uptake [17]: 15 % ID/g
Drug uptake (Thyroid gland [18]): Active
Drug uptake (Thyroid gland [19]): 10 % ID/g
SMILES: O=C(O)CC[C@H](NC(=O)N[C@@H](CCCCNC(=O)Cn1cc([123I])nn1)C(=O)O)C(=O)O

logD [8]: 0.07
SMILES: O=C(O)c1ccc(I)cc1
